The values that follow come from the RNAGym collection of RNA variant scans (doi:10.1002/anie.201605470).

B1: Osa-1-4 twister ribozyme (parent)
chain: CCGCCUAACACUGCCAAUGCCGGUCCCAAGCCCGGAUAAAAGUGGAGGGGGCGG

This data set covers variants of B1. Description: self-cleavage, relative activity (ratio to wild type); higher = more cleavage; co-transcriptional. The gist of the method:
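Relative activity is the fraction cleaved divided by that of the wild-type ribozyme. The library came from a DNA template for a 54-nucleotide Oryza sativa twister ribozyme, doped at the 48 positions downstream of the cleavage site with 97 % wild-type base and 1 % of each other base. After 2 h of in vitro transcription at 37 °C with co-transcriptional self-cleavage, the RNA was reverse-transcribed with a template-switching oligonucleotide, amplified by PCR and deep-sequenced, and reads with or without upstream sequence gave the cleavage status.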
Regarding CCGCCUAACACUGCCAAUCCCGGUCCCAAGCCCGGAUAAAAGUGGAGGGGGCGC [G19C G54C], the self-cleavage was 0.06. The same measure for CCGCCUAACACUGCCAAUCCCGGUCCCAAGCCCGGAUAAAAGUGGAGGGGGCGA [G19C G54A]: 0.11; for CCGCCUAACACUGCCAAUCCCGGUCCCAAGCCCGGAUAAAAGUGGAGGGGGCGU [G19C G54U]: 0.4. The same measure for CCGCCUAACACAGCCAAUACCGGUCCCAAGCCCGGAUAAAAGUGGAGGGGGCGG [G19A U12A]: 0.12; for CCGCCUAACACCGCCAAUACCGGUCCCAAGCCCGGAUAAAAGUGGAGGGGGCGG [G19A U12C]: 0.09. For the variant CCGCCUAACACGGCCAAUACCGGUCCCAAGCCCGGAUAAAAGUGGAGGGGGCGG [G19A U12G], the self-cleavage was determined as 0.13.

In the case of CCGCCUAACACUGCCAAAACCGGUCCCAAGCCCGGAUAAAAGUGGAGGGGGCGG [G19A U18A], the self-cleavage was found to be 0.84.

With CCGCCUAACACUGCCAACACCGGUCCCAAGCCCGGAUAAAAGUGGAGGGGGCGG [G19A U18C], the self-cleavage is 0.93. CCGCCUAACACUGCCAAGACCGGUCCCAAGCCCGGAUAAAAGUGGAGGGGGCGG [G19A U18G]: the self-cleavage came to 1.01. The result for CCGCCUAACACUGCCAAUCCCGGUCCCAAGCCCGGAUAAAAGUGGAGGGAGCGG [G19C G50A] reads 0.24. The result for CCGCCUAACACUGCCAAUCCCGGUCCCAAGCCCGGAUAAAAGUGGAGGGCGCGG [G19C G50C] reads 0.06; that for CCGCCUAACACUGCCAAUCCCGGUCCCAAGCCCGGAUAAAAGUGGAGGGUGCGG [G19C G50U], 0.07.

With CCGCCUAACACUGCCAAUCCCGGUCCCAAGCCCGGAUAAAAGGGGAGGGGGCGG [G19C U43G], the self-cleavage was determined as 0.07. The same measure for CCGCCUAACACUGCCAAUCCCGGUCCCAAGCCCGGAUAAAAGCGGAGGGGGCGG [G19C U43C]: 0.05; for CCGCCUAACACUGCCAAUCCCGGUCCCAAGCCCGGAUAAAAGAGGAGGGGGCGG [G19C U43A]: 0.07. The same measure for CCGCCUAACACUGCCAAUACCGGUCCCAAGCCCGGAUAAAAGUGGAGGGGGCUG [G19A G53U]: 0.13; for CCGCCUAACACUGCCAAUACCGGUCCCAAGCCCGGAUAAAAGUGGAGGGGGCCG [G19A G53C]: 0.09; for CCGCCUAACACUGCCAAUACCGGUCCCAAGCCCGGAUAAAAGUGGAGGGGGCAG [G19A G53A]: 0.18. Consider CCGCCUAACACUGCCAAUACCGGACCCAAGCCCGGAUAAAAGUGGAGGGGGCGG [G19A U24A], for which the self-cleavage was 0.08. The result for CCGCCUAACACUGCCAAUACCGGGCCCAAGCCCGGAUAAAAGUGGAGGGGGCGG [G19A U24G] reads 0.09; that for CCGCCUAACACUGCCAAUACCGGCCCCAAGCCCGGAUAAAAGUGGAGGGGGCGG [G19A U24C], 0.08. The result for CCGCCUAACACUGCCAAUCCCGGUCCCAAACCCGGAUAAAAGUGGAGGGGGCGG [G19C G30A] reads 0.02. Regarding CCGCCUAACACUGCCAAUCCCGGUCCCAAUCCCGGAUAAAAGUGGAGGGGGCGG [G19C G30U], the self-cleavage amounted to 0.02. The same measure for CCGCCUAACACUGCCAAUCCCGGUCCCAACCCCGGAUAAAAGUGGAGGGGGCGG [G19C G30C]: 0.03; for CCGCCUAACACUGCCAAUUCCAGUCCCAAGCCCGGAUAAAAGUGGAGGGGGCGG [G19U G22A]: 0.32. For the variant CCGCCUAACACUGCCAAUUCCUGUCCCAAGCCCGGAUAAAAGUGGAGGGGGCGG [G19U G22U], the self-cleavage was found to be 0.12.

As to CCGCCUAACACUGCCAAUUCCCGUCCCAAGCCCGGAUAAAAGUGGAGGGGGCGG [G19U G22C], the self-cleavage was 0.05. As for CCGCCUAACACUGCCAAUCCCGGUCCCAAGCCCUGAUAAAAGUGGAGGGGGCGG [G19C G34U], the self-cleavage came to 0.07. The same measure for CCGCCUAACACUGCCAAUCCCGGUCCCAAGCCCAGAUAAAAGUGGAGGGGGCGG [G19C G34A]: 0.1; for CCGCCUAACACUGCCAAUCCCGGUCCCAAGCCCCGAUAAAAGUGGAGGGGGCGG [G19C G34C]: 0.05; for CCGCCUAACACUGCCAAUACCGGUCCCAAGCCCGGACAAAAGUGGAGGGGGCGG [G19A U37C]: 1.03. As for CCGCCUAACACUGCCAAUACCGGUCCCAAGCCCGGAAAAAAGUGGAGGGGGCGG [G19A U37A], the self-cleavage came to 0.88. Regarding CCGCCUAACACUGCCAAUACCGGUCCCAAGCCCGGAGAAAAGUGGAGGGGGCGG [G19A U37G], the self-cleavage turned out to be 1. For CCGCCUAACACUGCCAAUACCGGUCCCAAGCCCGGAUAAAAGUGGAGGGGGCGC [G19A G54C], the self-cleavage came to 0.24. In the case of CCGCCUAACACUGCCAAUACCGGUCCCAAGCCCGGAUAAAAGUGGAGGGGGCGU [G19A G54U], the self-cleavage worked out at 0.65. The result for CCGCCUAACACUGCCAAUACCGGUCCCAAGCCCGGAUAAAAGUGGAGGGGGCGA [G19A G54A] reads 0.31. CCGCCUAACACUGCCAAUCCCGGUCCCAAGCCCGGAUAAAAGUGGAGUGGGCGG [G19C G48U]: the self-cleavage was found to be 0.03.

As for CCGCCUAACACUGCCAAUCCCGGUCCCAAGCCCGGAUAAAAGUGGAGAGGGCGG [G19C G48A], the self-cleavage turned out to be 0.02.

For CCGCCUAACACUGCCAAUCCCGGUCCCAAGCCCGGAUAAAAGUGGAGCGGGCGG [G19C G48C], the self-cleavage turned out to be 0.02.

For CCGCCUAACACUGCCAAGCCCGGUCCCAAGCCCGGAUAAAAGUGGAGGGGGCGG [G19C U18G], the self-cleavage turned out to be 0.91. With CCGCCUAACACUGCCAACCCCGGUCCCAAGCCCGGAUAAAAGUGGAGGGGGCGG [G19C U18C], the self-cleavage was determined as 0.39.

Consider CCGCCUAACACUGCCAAACCCGGUCCCAAGCCCGGAUAAAAGUGGAGGGGGCGG [G19C U18A], for which the self-cleavage worked out at 0.66. For the variant CCGCCUAACACUGCCAAUCCCGGUCCCAAGCCCGGAUAAAAGUGGAGGGGGCGG [G19C], the self-cleavage is 0.27. The same measure for CCGCCUAACACUGCCAAUUCCGGUCCCAAGCCCGGAUAAAAGUGGAGGGGGCGG [G19U]: 0.57.

On to CCGCCUAACACUGCCAAUACCGGUCCCAAGCCCGGAUAAAAGCGGAGGGGGCGG [G19A U43C], for which the self-cleavage stood at 0.12. The result for CCGCCUAACACUGCCAAUACCGGUCCCAAGCCCGGAUAAAAGAGGAGGGGGCGG [G19A U43A] reads 0.23. CCGCCUAACACUGCCAAUACCGGUCCCAAGCCCGGAUAAAAGGGGAGGGGGCGG [G19A U43G]: the self-cleavage came out at 0.12.

Take CCGCCUAACACUGCCAAUCCCGGACCCAAGCCCGGAUAAAAGUGGAGGGGGCGG [G19C U24A]: the self-cleavage came to 0.04.
